Laboratory results as given in paper PMC9890135 (Molecular Cancer Therapeutics, 2022).

Experiments:
[1] = target: T1, MET (Homo sapiens, UniProt P08581, DEL964-1010); assay: Inhibition of receptor phosphorylation, ELISA, Hs 746T cells; assay type: cell-based
[2] = target: VEGFR2 (Homo sapiens, UniProt P35968); assay: Inhibition of receptor phosphorylation, ELISA, HUVEC/VEGF165; assay type: cell-based; settings: Cellular IC50 ± SD, VEGFR2 autophosphorylation, serum-free
[3] = target: T2, AXL (Homo sapiens, UniProt P30530); assay: Inhibition of receptor phosphorylation, ELISA, A-172 cells/GAS6; assay type: cell-based
T2 sequence (P30530 26-894): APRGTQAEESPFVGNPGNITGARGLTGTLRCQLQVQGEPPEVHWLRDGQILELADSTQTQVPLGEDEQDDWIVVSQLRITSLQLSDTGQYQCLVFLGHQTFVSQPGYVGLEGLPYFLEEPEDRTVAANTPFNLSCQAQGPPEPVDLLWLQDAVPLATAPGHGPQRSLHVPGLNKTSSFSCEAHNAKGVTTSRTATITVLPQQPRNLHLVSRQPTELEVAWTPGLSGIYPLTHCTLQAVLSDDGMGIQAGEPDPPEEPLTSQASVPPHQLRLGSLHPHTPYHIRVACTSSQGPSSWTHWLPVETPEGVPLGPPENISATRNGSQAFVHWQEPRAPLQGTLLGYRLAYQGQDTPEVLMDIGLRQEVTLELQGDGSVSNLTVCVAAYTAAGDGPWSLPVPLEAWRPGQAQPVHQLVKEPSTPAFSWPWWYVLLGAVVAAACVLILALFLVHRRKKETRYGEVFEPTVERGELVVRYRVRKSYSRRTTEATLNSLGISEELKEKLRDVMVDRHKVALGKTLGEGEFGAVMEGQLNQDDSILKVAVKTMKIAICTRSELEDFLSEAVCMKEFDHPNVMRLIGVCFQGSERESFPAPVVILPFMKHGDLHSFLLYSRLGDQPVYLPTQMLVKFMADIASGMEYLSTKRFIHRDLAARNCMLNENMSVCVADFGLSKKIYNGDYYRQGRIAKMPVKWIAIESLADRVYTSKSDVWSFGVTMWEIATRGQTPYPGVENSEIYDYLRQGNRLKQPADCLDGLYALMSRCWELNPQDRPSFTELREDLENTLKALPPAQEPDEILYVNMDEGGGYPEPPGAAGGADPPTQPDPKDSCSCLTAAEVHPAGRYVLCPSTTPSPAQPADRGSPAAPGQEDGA

[4] = system: SNU-5 cells; assay: Cellular proliferation, BrdU incorporation ELISA; assay type: cell-based; settings: Homo sapiens, SNU-5, 48 h, read-out: Proliferation IC50
In short: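 SNU-5 seeded at 7,500 cells/well in triplicate in IMDM + 10% FBS + 1% penicillin-streptomycin, overnight at 37°C, 5% CO2. Serial dilutions added for 48 h. BrdU labelling 2 h at 37°C. Plates spun 300 × g, 10 min before medium removal. FixDenat 30 min at RT, anti-BrdU-POD 90 min at RT, washes, chemiluminescent read.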

[5] = system: HUVEC cells; assay: Cellular proliferation, BrdU incorporation ELISA; assay type: cell-based; settings: Homo sapiens, 48 h, read-out: Proliferation IC50
In short: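 HUVEC seeded at 1,500 cells/well in triplicate in VEGF-containing endothelial growth medium, overnight at 37°C, 5% CO2. Serial dilutions added for 48 h. BrdU labelling 2 h at 37°C, FixDenat 30 min at RT, anti-BrdU-POD 90 min at RT, washes, then chemiluminescent substrate read.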

[6] = target: T1, MET; assay: MET phosphorylation in Hs 746T tumors in vivo; design: species or system mice; settings: Hs 746T model; single dose of 100 mg/kg
[7] = target: VEGFR2 (Mus musculus, UniProt P35918); assay type: in vivo, mice; settings: lung
In short: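 Hs 746T tumour-bearing mice received single oral doses (30 or 100 mg/kg; n = 5 pooled) or vehicle (n = 6 pooled). Then hVEGF (10 μg i.v.) 3.5 h later, 30 min before sacrifice. Lung homogenate immunoprecipitated overnight with anti-VEGFR2 on Protein A magnetic beads; Western for phospho- and total VEGFR2, infrared imaging. 100 mg/kg group also sampled every 12 h to 48 h.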

[8] = system: Hs 746T tumors; assay: Hs 746T xenograft tumor growth; assay type: in vivo, mice; settings: 12 days, oral
In short: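 Human tumour cells inoculated into the rear flank. Mice randomised at mean volumes of ~200 mm3 (Hs 746T), ~120 mm3 (MDA-MB-231), ~100 mm3 (NCI-H441) or ~90 mm3 (SNU-5). Oral gavage once daily with test compound or vehicle. Tumour volume and body weight measured at least twice weekly. […], using mean volumes at extraction and dosing start.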

[9] = system: MC38 tumors; assay: MC38 syngeneic tumor model, XL092 and ICI combination studies; assay type: in vivo, mice; settings: XL092 3 mg/kg orally once a day, anti-PD-1 5 mg/kg twice a week for 2 weeks i.p., 35 days
[10] = system: primary human CD14+ monocyte-derived M2 macrophages; assay: Macrophage M2 to M1 repolarization; assay type: cell-based; settings: 2, 4, and 6 μmol/L XL092 for 7 days; 5 donors
In short: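 CD14+ monocytes (1.0 × 10^6 cells/mL) differentiated 6 days into M2 macrophages, then cryopreserved. Thawed cells seeded at 2.0 × 10^5/well in M2 differentiation medium and exposed to 2, 4 or 6 μmol/L for 7 days at 37°C, 5% CO2, with medium and compound renewed on day 4; triplicate per donor, 5 donors. After Fc block, stained with anti-CD163 and 7-AAD. Viable CD163−/CD163+ ratio expressed as fold change versus DMSO.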

[11] = system: panel of 405 protein kinases; assay: KinaseProfiler 33P radiometric kinase assay, panel; assay type: biochemical
In short: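 Radiometric 33P-phosphoryl transfer assay measuring catalytic activity of recombinant active kinase domains across the profiling panel.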

[12] = rats; cited from earlier work

Sequence of VEGFR2 (Mus musculus, UniProt P35918) (P35918 20-1345): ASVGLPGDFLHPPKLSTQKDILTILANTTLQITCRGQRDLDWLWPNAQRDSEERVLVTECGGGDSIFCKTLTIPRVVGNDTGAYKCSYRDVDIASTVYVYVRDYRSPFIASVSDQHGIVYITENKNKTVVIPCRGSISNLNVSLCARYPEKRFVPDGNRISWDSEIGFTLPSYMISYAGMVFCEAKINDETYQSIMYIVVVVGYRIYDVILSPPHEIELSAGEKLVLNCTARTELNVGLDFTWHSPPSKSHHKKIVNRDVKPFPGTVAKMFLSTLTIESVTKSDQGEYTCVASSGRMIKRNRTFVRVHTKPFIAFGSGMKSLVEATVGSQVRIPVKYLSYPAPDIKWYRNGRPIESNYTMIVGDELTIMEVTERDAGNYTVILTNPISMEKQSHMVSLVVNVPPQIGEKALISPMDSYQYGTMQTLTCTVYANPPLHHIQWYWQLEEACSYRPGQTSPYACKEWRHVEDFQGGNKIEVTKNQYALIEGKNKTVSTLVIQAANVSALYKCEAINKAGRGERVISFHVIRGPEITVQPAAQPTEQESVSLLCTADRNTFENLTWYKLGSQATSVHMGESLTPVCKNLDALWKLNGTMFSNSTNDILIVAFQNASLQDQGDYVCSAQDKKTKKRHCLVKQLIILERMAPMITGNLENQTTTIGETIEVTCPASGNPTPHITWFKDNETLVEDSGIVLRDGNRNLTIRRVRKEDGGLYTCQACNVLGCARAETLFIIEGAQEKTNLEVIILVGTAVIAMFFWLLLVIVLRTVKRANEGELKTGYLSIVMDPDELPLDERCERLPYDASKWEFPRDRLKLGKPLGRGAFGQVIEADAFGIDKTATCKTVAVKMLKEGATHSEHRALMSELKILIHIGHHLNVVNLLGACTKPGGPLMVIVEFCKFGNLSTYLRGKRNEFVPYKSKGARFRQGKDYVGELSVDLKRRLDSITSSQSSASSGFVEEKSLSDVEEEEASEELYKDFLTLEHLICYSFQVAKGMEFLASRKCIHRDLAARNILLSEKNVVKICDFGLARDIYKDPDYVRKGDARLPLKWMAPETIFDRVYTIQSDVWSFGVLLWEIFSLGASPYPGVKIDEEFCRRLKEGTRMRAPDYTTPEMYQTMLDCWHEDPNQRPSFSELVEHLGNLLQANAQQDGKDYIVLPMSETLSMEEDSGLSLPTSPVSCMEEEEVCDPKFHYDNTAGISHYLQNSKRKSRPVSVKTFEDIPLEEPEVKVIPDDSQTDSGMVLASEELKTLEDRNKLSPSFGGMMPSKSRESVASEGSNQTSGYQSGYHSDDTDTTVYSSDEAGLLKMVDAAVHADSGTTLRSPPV
Sequence of VEGFR2 (Homo sapiens, UniProt P35968) (P35968 20-1356): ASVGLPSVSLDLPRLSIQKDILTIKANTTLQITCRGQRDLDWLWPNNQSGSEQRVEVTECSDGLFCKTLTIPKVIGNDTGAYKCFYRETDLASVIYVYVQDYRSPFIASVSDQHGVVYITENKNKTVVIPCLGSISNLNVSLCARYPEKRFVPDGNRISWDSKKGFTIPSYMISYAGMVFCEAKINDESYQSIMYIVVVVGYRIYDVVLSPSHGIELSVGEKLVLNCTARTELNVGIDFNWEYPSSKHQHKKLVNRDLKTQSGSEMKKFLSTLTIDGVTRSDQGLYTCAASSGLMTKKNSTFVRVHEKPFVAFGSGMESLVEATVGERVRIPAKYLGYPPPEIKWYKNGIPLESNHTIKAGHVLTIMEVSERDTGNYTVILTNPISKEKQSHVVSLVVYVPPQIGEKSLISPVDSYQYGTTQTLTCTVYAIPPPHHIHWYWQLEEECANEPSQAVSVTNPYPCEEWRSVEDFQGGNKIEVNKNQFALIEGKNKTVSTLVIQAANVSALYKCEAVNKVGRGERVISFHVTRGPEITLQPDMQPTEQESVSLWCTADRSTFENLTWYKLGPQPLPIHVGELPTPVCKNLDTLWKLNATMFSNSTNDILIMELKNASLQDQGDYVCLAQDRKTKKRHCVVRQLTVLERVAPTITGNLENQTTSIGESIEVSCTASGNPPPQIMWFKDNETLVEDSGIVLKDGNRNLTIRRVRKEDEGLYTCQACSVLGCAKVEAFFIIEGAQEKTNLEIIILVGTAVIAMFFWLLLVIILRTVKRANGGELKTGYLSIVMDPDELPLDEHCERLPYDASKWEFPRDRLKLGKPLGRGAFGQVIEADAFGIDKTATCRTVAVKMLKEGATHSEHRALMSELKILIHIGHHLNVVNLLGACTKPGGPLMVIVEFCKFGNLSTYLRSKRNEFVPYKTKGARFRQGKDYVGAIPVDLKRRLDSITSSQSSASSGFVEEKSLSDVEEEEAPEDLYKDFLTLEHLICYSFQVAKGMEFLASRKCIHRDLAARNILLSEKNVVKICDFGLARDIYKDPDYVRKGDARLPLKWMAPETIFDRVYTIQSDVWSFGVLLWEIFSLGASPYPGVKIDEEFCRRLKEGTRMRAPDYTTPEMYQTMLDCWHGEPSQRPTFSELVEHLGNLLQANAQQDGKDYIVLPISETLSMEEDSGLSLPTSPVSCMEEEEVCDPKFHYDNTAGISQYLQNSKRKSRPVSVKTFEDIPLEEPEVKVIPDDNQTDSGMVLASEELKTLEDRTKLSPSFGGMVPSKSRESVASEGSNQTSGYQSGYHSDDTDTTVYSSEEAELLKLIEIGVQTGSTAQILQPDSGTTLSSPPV

CNC(=O)c1cc2c(Oc3ccc(NC(=O)C4(C(=O)Nc5ccc(F)cc5)CC4)cc3)ccnc2cc1OC [XL092]
IC50 [1]: 25.4 ± 1.32 nM
IC50 [2]: 1.57 ± 1.52 nM
IC50 [3]: 3.89 ± 1.61 nM
IC50 [4]: 98.9 nM
IC50 [5]: 10.4 nM
duration of inhibition of MET phosphorylation [6]: approximately 24 hours
duration of inhibition of VEGFR2 phosphorylation ([7]; Hs 746T model, single dose of 100 mg/kg): approximately 24 hours
pVEGFR2 Inhibition, % ([7]; Hs 746T tumor-bearing mice, 30 mg/kg single bolus, 4 hours after treatment): complete abolishment
Tumor growth inhibition ([8]; 1 mg/kg/day): 10.1%
Tumor growth inhibition ([8]; 3 mg/kg/day): 35.6%
Tumor growth inhibition ([8]; 10 mg/kg/day): 70.2%
Tumor growth inhibition ([8]; 30 mg/kg/day): 94.9%
TGI compared with vehicle [9]: significant TGI
M1 (CD163-negative) to M2 (CD163-positive) ratio [10]: dose-dependent increases
activity against serine or threonine kinases ([11]; kinase profiling): No activity
inhibition of additional RTKs and TKs ([11]; single concentration of 1 μmol/L, panel of 405 protein kinases): ≥ 70%
half-life [12]: approximately 7 hours
